The record followed here is ChEMBL document CHEMBL4190334, “Evaluation of Oxetan-3-ol, Thietan-3-ol, and Derivatives Thereof as Bioisosteres of the Carboxylic Acid Functional Group” (ACS Med Chem Lett, 2017).

The target of data set [1] is T1, Polyunsaturated fatty acid 5-lipoxygenase (Rattus norvegicus, UniProt P12527).
T1 sequence (P12527 whole entry): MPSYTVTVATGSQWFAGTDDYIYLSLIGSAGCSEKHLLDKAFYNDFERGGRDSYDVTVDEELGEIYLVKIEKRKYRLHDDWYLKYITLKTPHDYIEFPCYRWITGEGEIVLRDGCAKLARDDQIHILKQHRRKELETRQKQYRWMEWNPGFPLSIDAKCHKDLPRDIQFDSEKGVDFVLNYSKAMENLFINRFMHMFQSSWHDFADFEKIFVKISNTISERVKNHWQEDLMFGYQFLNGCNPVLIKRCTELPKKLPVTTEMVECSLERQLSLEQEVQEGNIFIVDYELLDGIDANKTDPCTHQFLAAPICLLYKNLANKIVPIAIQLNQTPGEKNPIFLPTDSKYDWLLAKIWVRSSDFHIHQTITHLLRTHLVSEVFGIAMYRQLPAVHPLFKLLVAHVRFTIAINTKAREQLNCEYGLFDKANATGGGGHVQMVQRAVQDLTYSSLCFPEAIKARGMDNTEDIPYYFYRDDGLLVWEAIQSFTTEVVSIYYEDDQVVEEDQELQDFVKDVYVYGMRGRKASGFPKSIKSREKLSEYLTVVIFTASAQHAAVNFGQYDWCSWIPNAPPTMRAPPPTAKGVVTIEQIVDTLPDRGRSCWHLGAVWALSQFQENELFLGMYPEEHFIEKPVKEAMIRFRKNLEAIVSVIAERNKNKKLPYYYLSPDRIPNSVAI
Kind of data set: Inhibition of 5-LOX in RBL1 cells assessed as reduction in LTB4 production using A23187-induced arachidonic acid as substrate preincubated for 2 hrs followed by A23187 addition measured after 15 mins by LC-MS/MS analysis. The class given is cell-based. The gist of the method: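 RBL-1 cells incubated 2 h with test compound at several concentrations, then A23187 (12 μM) added for 15 min to trigger arachidonic acid release; LTB4 in culture supernatant quantified by LC–MS/MS. Triplicate samples per concentration; IC50 with 95% confidence interval from sigmoidal curve fit.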

The target of data set [2] is T2, Cyclooxygenase (Rattus norvegicus, UniProt P35355+Q63921).
T2 sequence (P35355 whole entry): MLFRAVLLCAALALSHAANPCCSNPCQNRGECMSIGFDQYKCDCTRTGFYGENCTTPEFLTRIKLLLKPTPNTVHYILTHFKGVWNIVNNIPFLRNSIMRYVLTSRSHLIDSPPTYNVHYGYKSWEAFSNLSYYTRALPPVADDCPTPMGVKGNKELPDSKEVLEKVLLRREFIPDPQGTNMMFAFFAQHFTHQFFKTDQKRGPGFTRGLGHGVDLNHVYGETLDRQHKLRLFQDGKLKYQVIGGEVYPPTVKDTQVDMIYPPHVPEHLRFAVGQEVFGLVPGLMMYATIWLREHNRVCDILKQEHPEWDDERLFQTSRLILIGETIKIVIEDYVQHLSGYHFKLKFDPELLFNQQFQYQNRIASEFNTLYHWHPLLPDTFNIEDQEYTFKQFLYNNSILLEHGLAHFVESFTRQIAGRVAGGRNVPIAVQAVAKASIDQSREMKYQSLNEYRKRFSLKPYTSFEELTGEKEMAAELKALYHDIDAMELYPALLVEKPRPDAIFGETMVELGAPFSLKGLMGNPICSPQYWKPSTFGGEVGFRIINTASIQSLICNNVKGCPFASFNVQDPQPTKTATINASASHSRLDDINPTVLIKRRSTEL
T2 sequence (Q63921 whole entry): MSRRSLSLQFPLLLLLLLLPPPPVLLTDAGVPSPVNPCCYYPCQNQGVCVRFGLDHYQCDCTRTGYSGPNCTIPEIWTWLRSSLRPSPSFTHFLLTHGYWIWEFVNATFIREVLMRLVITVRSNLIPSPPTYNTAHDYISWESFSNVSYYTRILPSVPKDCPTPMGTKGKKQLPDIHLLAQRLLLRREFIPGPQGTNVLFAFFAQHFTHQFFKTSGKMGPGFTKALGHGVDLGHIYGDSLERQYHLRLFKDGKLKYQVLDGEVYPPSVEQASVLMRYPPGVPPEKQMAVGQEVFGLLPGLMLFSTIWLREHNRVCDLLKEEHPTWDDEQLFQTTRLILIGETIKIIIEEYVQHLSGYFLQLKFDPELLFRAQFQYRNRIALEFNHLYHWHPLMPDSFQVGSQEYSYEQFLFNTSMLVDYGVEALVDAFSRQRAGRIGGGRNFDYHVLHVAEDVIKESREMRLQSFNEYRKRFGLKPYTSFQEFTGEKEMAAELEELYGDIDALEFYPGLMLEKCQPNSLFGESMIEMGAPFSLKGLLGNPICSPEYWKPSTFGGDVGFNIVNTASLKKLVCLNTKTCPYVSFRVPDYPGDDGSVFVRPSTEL
Kind of data set: Inhibition of COX in RBL1 cells assessed as reduction in PGE2/D2 production using A23187-induced arachidonic acid as substrate preincubated for 2 hrs followed by A23187 addition measured after 15 mins by LC-MS/MS analysis. The class given is cell-based.

Data set [3] in a line: Dissociation constant, pKa of the compound by capillary electrophoresis method. In kind it is physicochemical.
Data set [4] can be described thus: n-Octanol-aqueous buffer distribution coefficient, log D of the compound at pH 7.4 by LC-MS method. In kind it is physicochemical.
The nature of data set [5]: Effective permeability of the compound by PAMPA. In kind it is ADME. The note with it: read-out: Peff. In outline: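 PAMPA run externally; effective permeability reported together with membrane retention and log apparent permeability coefficient.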
Background: PAMPA measures passive passage across an artificial lipid membrane.

Data set [6] is described as follows: Effective permeability of the compound assessed as membrane retention by PAMPA relative to control. The class given is ADME.

As usually defined, the IC50 is the concentration that inhibits the measured activity by half. Take `CC(C)Cc1ccc(C(C)C2(O)C[S+]([O-])C2)cc1` (centres undefined): the 50% inhibitory concentration (IC50) turned out to be 11.7 µM in data set [1] and 17.4 µM in data set [2].

The term pKa denotes the pH at which an ionisable group is half protonated. Usually logD stands for the decadic logarithm of the distribution of all forms, ionised or not, between an organic phase and buffer at a given pH. A low value points to lower lipophilicity. The compound `O=S1(=O)CC(O)(CCc2ccccc2)C1` yielded a pKa in data set [3] of 9.31. The compound also displayed a logD in data set [4] of 1.24. Also, the Papp in data set [5] was determined as 12.2 ×10⁻⁶ cm/s. Further, the R% in data set [6] stood at 10.7%.

With `CC(C)Cc1ccc(C2CC(O)=CC2=O)cc1` (centres undefined), the IC50 in data set [1] is greater than 100 µM; in data set [2], 28.1 µM.

On to `[O-][S+]1CC(O)(CCc2ccccc2)C1` (centres undefined), for which, in data set [3], the pKa was greater than 12. The logD in data set [4] was determined as 1.22. Further, in data set [5], the Papp is 6.23 ×10⁻⁶ cm/s. Besides, in data set [6], the R% came to 10%.

As to `CC(C)Cc1ccc(C(C)C2(O)CSC2)cc1` (centres undefined), the half-inhibitory concentration (IC50) in data set [1] was 7.6 µM; in data set [2] it was greater than 100 µM.

With `CC(C)Cc1ccc(C(C)C2(O)CS(=O)(=O)C2)cc1` (centres undefined), the half-inhibitory concentration (IC50) in data set [1] came to 20.2 µM; in data set [2] it was 14.6 µM.

In the case of `CC(C)Cc1ccc(C(C)c2nnn[nH]2)cc1` (centres undefined), the half-maximal inhibitory concentration (IC50) was greater than 100 µM in data set [1] and 31.8 µM in data set [2].

As to `CC(C)Cc1ccc(C(C)C2(O)COC2)cc1` (centres undefined), the figures for the half-maximal inhibitory concentration (IC50) in data set [1] and in data set [2] were 8.4 µM and 34.1 µM, respectively.

In turn, `OC1(CCc2ccccc2)CSC1` gave a pKa in data set [3] greater than 12. The same compound yielded a logD in data set [4] of 2.99. In data set [5], the Papp came to 13.2 ×10⁻⁶ cm/s. In addition, the R% in data set [6] turned out to be 11.4%.

In data set [3], `OC1(CCc2ccccc2)COC1` returned a pKa greater than 12. Moreover, the logD in data set [4] stood at 2.07. The Papp in data set [5] came to 8.27 ×10⁻⁶ cm/s. Further, in data set [6], the R% is -11.9%.

Take `CC(C)Cc1ccc(C(C)C(=O)O)cc1` (centres undefined) [IBUPROFEN]: the concentration for half-maximal inhibition (IC50) in data set [1] was greater than 100 µM.
